For 1 substance, PPB results are on record in ChEMBL document CHEMBL1125797, “Synthesis, characterization and myocardial uptake of cationic bis(arene)technetium(I) complexes” (J Med Chem, 1991).

One assay is filed under the species Rattus norvegicus. In words: The compound was tested for the plasma binding in rat. It is filed as functional. In a few lines:
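Plasma protein binding was measured in rat plasma samples collected during the rat biodistribution studies, after tail vein injection of the 99mTc complex in saline (~25 μCi/kg).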

For the next assay, the species on record is Homo sapiens. In words: The compound was tested for the plasma binding in human. It is filed as functional. In a few lines:
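Fresh heparinized human plasma (1.0 mL, obtained daily) was spiked with 0.02 mL test solution and incubated about 15 min. Duplicate samples went through saline-equilibrated Sephadex G-25 desalting columns by centrifugation. Eluate and gel were γ-counted for 1 min or to 1% σ error. % bound = net cpm eluate / net cpm (eluate + gel) × 100.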

Take Bis(m-xylene)technetium: the PPB in the assay filed under Rattus norvegicus is 12%; in the assay filed under Homo sapiens, 11%.
